Only some compounds are listed: those with a hit (about 1.7% of all), similar ones and a draw of the others.
APOBEC3G inh: blocks human APOBEC3G single-stranded DNA deamination; inhibition, % at 20 µM; Q9HC16; recombinant A3G, ssDNA deamination FAM/TAMRA fluorescence; 330,000 compounds, 0.28% hits;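 active means inhibition of at least 40% at 20 µM, with no more than 30% in the related APOBEC3A deaminase screen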;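 further: plate controls were DMSO wells with A3G for no effect and wells lacking A3G enzyme for full effect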
Target sequence (Q9HC16 whole entry, looked up): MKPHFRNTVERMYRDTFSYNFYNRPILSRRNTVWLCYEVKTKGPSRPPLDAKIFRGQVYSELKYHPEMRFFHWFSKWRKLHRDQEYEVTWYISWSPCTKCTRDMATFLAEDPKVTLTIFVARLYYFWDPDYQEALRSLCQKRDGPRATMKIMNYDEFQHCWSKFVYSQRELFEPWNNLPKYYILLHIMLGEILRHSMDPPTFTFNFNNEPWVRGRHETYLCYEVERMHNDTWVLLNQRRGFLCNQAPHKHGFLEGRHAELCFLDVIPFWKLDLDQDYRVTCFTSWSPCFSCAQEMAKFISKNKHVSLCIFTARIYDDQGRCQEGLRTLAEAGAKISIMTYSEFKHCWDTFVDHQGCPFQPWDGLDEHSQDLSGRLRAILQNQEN
APOBEC3A inh: blocks human APOBEC3A ssDNA deamination | P31941 | recombinant A3A, FAM/TAMRA ssDNA deamination fluorescence | inhibition, % at 20 µM | 330,000 compounds, 0.41% hits | AID 493011;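 active means at least 40% inhibition at 20 µM here, with at most 30% in a related deaminase screen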;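 further: plate controls were A3A with DMSO for no effect and wells lacking A3A enzyme for full effect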
Target sequence (P31941 whole entry, looked up): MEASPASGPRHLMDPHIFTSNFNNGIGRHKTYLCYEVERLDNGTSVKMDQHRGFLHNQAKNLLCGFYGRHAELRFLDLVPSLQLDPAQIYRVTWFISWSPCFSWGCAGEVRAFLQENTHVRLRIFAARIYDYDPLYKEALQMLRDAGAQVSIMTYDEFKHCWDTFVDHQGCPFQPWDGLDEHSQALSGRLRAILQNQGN
C-LANA FP: KSHV C-LANA DNA binding inhibition. MBP-C-LANA/FAM-LBS DNA binding, fluorescence polarization. inhibition, % at 9 µM. 340,000 compounds, 0.078% hits. AID 504423;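 active means highest replicate inhibition at or above 60% at 9 µM, even if other replicates fall short; inactive means all replicates below 60% inhibition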;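 further: 0% = neutral control wells and 100% = 4 µM acridine orange control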
CAL PDZ FP-1: blocks peptide binding to the human CAL PDZ domain; inhibition, % at 24.9 µM; purified CAL PDZ, TMR-peptide fluorescence polarization, 1 h; Q9HD26; 300,000 compounds, 0.92% hits;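 active means mean inhibition of at least 30% with at least half of replicates also reaching 30%; inconclusive means no clear call, values can overlap the other calls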;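 further: 0% = DMSO neutral control and 100% = excess unlabeled competitor peptide PRC23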
CAL PDZ FP-2: human CAL PDZ-peptide interaction inhibition | purified CAL PDZ, TMR-peptide fluorescence polarization, 1 h | Q9HD26 | AID 504414 | 330,000 compounds, 0.02% hits | inhibition, % at 20 µM;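 active means highest replicate inhibition of at least 40%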;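 further: plate controls were DMSO neutral control wells for no effect and unlabeled competitor peptide control wells for full effect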
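Control set: unlabelled peptide and DMSO controls / Material: purified CerCALP PDZ construct / Timing: 1 h incubation at room temperature before polarization reading / Doses: 20 µM, one dose / Detection: fluorescence polarization (mP)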
Keap1-Nrf2 PPI: inhibitors of human Keap1-Nrf2 protein-protein interaction; Q14145; 340,000 compounds, 0.15% hits; AID 504523; inhibition, % at 9.4 µM; Keap1 Kelch-Nrf2 peptide fluorescence polarization, 1536-well; in the data active means inhibition above about 12%; inconclusive means no clear call, values can overlap the other calls; inactive means below about 7.3%;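 further: human Keap1 Kelch domain with fluorescein labeled Nrf2 9mer peptide probe; 0% = neutral control wells and 100% = peptide positive control; higher means more block of Keap1 binding to Nrf2 peptide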
Numbers without * were called inactive; ? = inconclusive; · = no result shown; + = active, no number.

SMILES | APOBEC3G inh | APOBEC3A inh | C-LANA FP | CAL PDZ FP-1 | CAL PDZ FP-2 | Keap1-Nrf2 PPI
O=C(O)COc1ccccc1/C=N/NC(=O)CSc1nnc(SCc2ccc(Cl)cc2)s1 | -1 | 9 | 0 | -10 | -1 | -1
Cc1cccc(C)c1OCC(=O)N(Cc1ccc(N(C)C)cc1)C1CCS(=O)(=O)C1 (centres undefined) | -3 | -4 | 0 | 76* | 0 | 0
O=C(CC(=O)N/N=C/c1ccccc1)NCc1ccccc1 | -5 | -1 | 1 | 147* | -1 | -4
O=C(C1=NN[C@@H]2C(=O)N(c3ccccc3C(F)(F)F)C(=O)[C@H]12)c1cnccn1 | -8 | 0 | 1 | 123* | -1 | -4
O=C(NCC1CCCN1S(=O)(=O)c1cccs1)c1cccc(F)c1 (centres undefined) | 6 | 2 | 1 | -1 | -1 | -6
C=C(C)CNC(=S)NNC(=O)c1ccncc1 | -7 | -7 | 1 | -1 | -3 | 2
COC(=O)c1c(NC(=O)CSc2nc3nc(C)cc(C)n3n2)sc(C)c1C | -3 | 1 | 1 | 1 | -2 | -1
CCCN1Cc2cccc(C(=O)NCc3ccccc3OC)c2C1=O | -1 | 2 | 1 | -2 | -2 | -1
COc1ccccc1C(=O)N1CCN(Cc2ccc3c(c2)OCO3)CC1 | 2 | 1 | 0 | -1 | 3 | -9
Cc1cccc(C)c1NC(=O)COC(=O)/C=C/c1ccc(S(=O)(=O)N2CCOCC2)cc1 | -7 | -2 | 1 | 4 | 0 | -3
Cc1ccc(NC(=O)CCS(=O)(=O)c2ccccc2)cc1S(=O)(=O)N1CCCCCC1 | -12 | -3 | -3 | -1 | -1 | -3
CCOC(=O)c1sc(NC(=O)Nc2ccc(Cl)cc2)nc1C | -1 | 2 | 2 | 52* | 0 | -6
CCCCNC(=O)Nc1ccccc1Br | -2 | 2 | 4 | 1 | -1 | -4
Cc1nc(Nc2ccc(C(=O)O)cc2)sc1-c1ccccc1 | -2 | 0 | -1 | 56* | 0 | -2
CC(C)C1C(C#N)=C(N)Oc2n[nH]c(-c3cccs3)c21 (centres undefined) | -3 | 0 | 0 | 54* | -1 | -1
CCN(CC)C(CNC(=O)c1cc(=O)[nH]c2ccccc12)c1ccccc1Cl (centres undefined) | -13 | -4 | 0 | -8 | -2 | -3
O=CNC1c2ccccc2CCc2ccccc21 | · | · | -2 | -4 | 0 | 1
Cc1ccc(C)c(C(=O)CSc2nnnn2C(C)C)c1 | -2 | -3 | -1 | 0 | -2 | 3
Cc1cc(C)c2c(=O)n(CC(=O)NCCCN3CCOCC3)sc2n1 | 54* | -2 | 2 | · | 0 | -14
COCC(=O)N1CCC(Oc2ccc(C(=O)NCCCn3cccn3)cc2)CC1 | 10 | 3 | 0 | 58* | 0 | -6
CCCCNC(=O)CSc1nc(CCC)nc2ccccc12 | -3 | 2 | -2 | 30* | 0 | 0
CN(CCOc1ccccc1)C(=O)c1ccc2c(c1)OCO2 | -8 | -3 | 0 | 62* | 0 | 2
O=C(Nc1ccc2ccccc2c1)c1ccccc1F | -4 | -4 | -1 | · | 0 | 3
COc1ccc(-n2nc(C(=O)NCC(=O)N3CCN(c4ccccc4F)CC3)c3ccccc3c2=O)cc1 | -3 | -1 | 0 | 73* | -1 | 2
C=CCN(c1ccccc1OC)S(=O)(=O)c1cccc(C(=O)NC2=NCCS2)c1 | 8 | 3 | 0 | -10 | -1 | -4
SMILES | APOBEC3G inh | APOBEC3A inh | C-LANA FP | CAL PDZ FP-1 | CAL PDZ FP-2 | Keap1-Nrf2 PPI
c1ccc2c(NC3=NCCCCS3)cccc2c1 | -2 | -1 | -2 | 34* | · | -4
Cc1cc(C)n(CC(O)CN(c2ccccc2)S(=O)(=O)c2ccccc2)n1 (centres undefined) | -5 | -3 | -3 | · | -2 | 0
O=C1C2C3C=CC(O3)C2C(=O)N1N=Cc1cccc2ccccc12 (centres undefined) | · | · | 1 | 112* | 0 | 4
COc1ccc(NC(=O)CSc2nnc(-c3ccoc3C)n2CCc2ccccc2)cc1 | -3 | -2 | 1 | 103* | · | -4
Cc1cccc(N2NC(=O)/C(=C/c3ccc(-c4ccc(Cl)c(C(=O)O)c4)o3)C2=O)c1 | · | · | 12 | 97* | 0 | -6
COc1ccc(C2CC(c3ccccc3OC(C)=O)=NN2C(C)=O)cc1 (centres undefined) | 1 | 2 | 1 | 91* | -1 | -7
CN1C(C)(C)CC(=NOC(=O)c2ccccc2)CC1(C)C | -4 | -6 | 0 | 62* | 0 | 0
O=C(C1=NN(c2ccccc2)C2C(=O)N(c3cccc(Cl)c3)C(=O)C12)c1ccccc1 (centres undefined) | · | · | 61* | · | 0 | ?
CCCn1c(SCC(=O)Nc2cc(Cl)ccc2Cl)n[nH]c1=O | -3 | -2 | -2 | 52* | -1 | -6
O=S(=O)(c1cccc(-c2n[nH]c(=S)o2)c1)N1CCOCC1 | 1 | -1 | -4 | 98* | -1 | 3
COC(=O)Cn1c2[n+](c3ccccc31)CC(O)CS2 (centres undefined) | 0 | 0 | -1 | · | 0 | -6
COc1cc(OC)cc(C(=O)NNC(=O)CCC(=O)c2cccs2)c1 | -2 | 0 | 0 | -3 | -2 | 2
O=C(O)Cn1ncc2ccccc2c1=O | -8 | -3 | -1 | -2 | -2 | 2
CC1CN(C(=O)COC(=O)c2cccc(S(=O)(=O)N3CCc4ccccc43)c2)CC(C)O1 (centres undefined) | -3 | 1 | -2 | 59* | 19 | 0
Cc1ccc(C)c(-c2cc(C(=O)Nc3cccnc3)c3ccccc3n2)c1 | -5 | -3 | -1 | -4 | -3 | -3
CS(=O)(=O)c1ccc(Cl)c(NC(=O)c2cccc(-n3cnnn3)c2)c1 | -4 | 18 | -1 | -4 | -2 | 1
COc1ccc(N2CC(C(=O)Nc3nnc(SCC(=O)NCC4CCCO4)s3)CC2=O)cc1 (centres undefined) | 18 | -1 | 1 | 1 | 1 | -10
CC(=O)NC1CC2CCCC(C1)N2C(=O)Nc1cccc(C(C)=O)c1 (centres undefined) | · | · | 1 | 1 | 0 | -4
O=C(CCC(=O)c1ccccc1)Nc1ccccc1OC(F)F | -4 | -3 | 2 | 33* | -1 | 0
